Measured values reported in ChEMBL document CHEMBL2321775, “Synthesis and biological characterization of new aminophosphonates for mitochondrial pH determination by (31)P NMR spectroscopy” (J Med Chem, 2013).

Tests used:
NIH3T3 [1] = experiment: Cytotoxicity against mouse 3T3 cells assessed as LDH release per mg of protein at LD10 concentration after 1 hr by spectrophotometric analysis; format: cell-based; details: nih3t3, 1 h
Summary of the method: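 LDH released into the supernatant was measured after 1 h with a kit and expressed per mg protein. Total LDH was obtained from a Triton X-100 (1%) lysis control. Means of 3−6 independent experiments.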

[2] = Toxicity against Chlamydomonas reinhardtii D66 assessed as loss of photosynthetic activity after 1 hr; details: Chlamydomonas reinhardtii D66 cells, read-out: LD50
Summary of the method: (§1)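 Cell wall-less C. reinhardtii D66 grown in Tris acetate phosphate medium to 1−5 × 10^6 cells/mL at 25 °C. Exposed 1 h at 25 °C to 0.01−1 mM compound (DMSO ≤0.1%), under saturating light for photosynthesis or in the dark for respiration. NaHCO3 added (1 mM), then O2 measured by Clark electrode against DMSO control. LD50 is the concentration giving 50% activity loss.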

[3] = Dissociation constant, pKa of the compound in Krebs-Henseleit buffer; format: physicochemical
Summary of the method: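 31P NMR titration at 25 °C in Krebs−Henseleit buffer, with shifts referenced to external phosphoric acid and a D2O capillary as lock. Diethoxyphosphoryl shift plotted against pH (range 1.5−12) and fitted to the Henderson−Hasselbalch equation by nonlinear regression. Three independent titrations per compound, mean ± SEM.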

[4] = Toxicity against Chlamydomonas reinhardtii D66 assessed as loss of respiratory activity after 1 hr; details: Chlamydomonas reinhardtii D66 cells, read-out: LD50; summary of the method: as §1
[5] = (§2) Cytotoxicity against mouse 3T3 cells assessed as cell viability after 3 hrs by spectrophotometric analysis; format: cell-based, NIH3T3; details: 3T3 cells (NIH3T3), read-out: LD50
Summary of the method: (§3)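 Confluent 3T3 fibroblasts (DMEM, 10% FCS, 37 °C, 5% CO2) were switched to phenol red-free DMEM with 1% glucose and exposed 3 h to compound at 0.01−5 mM final (0.1% DMSO). Cells were then given neutral red (50 μg/mL, 2% FCS MEM) for 2 h and read at 540 nm. LD50 and LD10 were taken from dose−response curves over 3−6 experiments.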

NIH3T3 [6] = experiment: as §2; format: cell-based; details: nih3t3, 3 h; summary of the method: as §3
Liver [7] = experiment: Toxicity against Sprague-Dawley rat liver assessed as respiratory control ratio incubated for 1 hr followed by compound washout measured after 10 mins; format: tissue-based
Summary of the method: (§4)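 Livers perfused at 37 °C with 0.1 mM compound for 1 h, then 10 min cold KH washout. Mitochondria isolated in ice-cold 0.3 M sucrose by differential centrifugation for membrane potential measurement. RCR was taken as respiration with 0.5 mM ADP divided by respiration after ADP phosphorylation ended, in KH2PO4/EDTA/MOPS/MgCl2 with glutamate 20 mM and malate 1 mM, pH 7.2, 37 °C. Mean ± SD.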

[8] = Drug uptake in Sprague-Dawley rat liver cytosol incubated for 1 hr followed by compound washout measured after 10 mins; format: ADME, tissue-based
Summary of the method: (§5)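 Sprague−Dawley male rat livers (120−150 g) perfused via the portal vein, non-recirculating, at 37 °C with KH bicarbonate buffer (95% O2/5% CO2, pH 7.35) at 3 mL/min/g. After 30 min equilibration, 0.1 mM compound was given for 1 h, followed by a 10 min ice-cold KH washout. Liver homogenised in 0.25 M sucrose/10 mM HEPES pH 7.5; cytosol and mitochondria separated by differential centrifugation and levels reported as μmol/g. 3−9 experiments, mean ± SD.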

Liver [9] = experiment: Toxicity against Sprague-Dawley rat liver assessed as mitochondrial membrane potential incubated for 1 hr followed by compound washout measured after 10 mins; format: tissue-based; summary of the method: as §4
Liver [10] = experiment: Toxicity against Sprague-Dawley rat liver assessed as ATP content incubated for 1 hr followed by compound washout measured after 10 mins; format: tissue-based
Summary of the method: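 Rat livers perfused at 37 °C with KH buffer containing 0.1 mM compound for 1 h, then washed out for 10 min with cold KH. Organ freeze-clamped in liquid nitrogen and ATP measured enzymatically in perchloric extracts, given as μmol/g. Mean ± SD of 3−9 experiments.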

[11] = Drug uptake in Sprague-Dawley rat liver mitochondria incubated for 1 hr followed by compound washout measured after 10 mins; format: ADME; summary of the method: as §5
[12] = Drug uptake in Sprague-Dawley rat liver cytosol incubated for 1 hr followed by compound washout measured after 10 mins by 31P-NMR analysis; format: ADME, tissue-based; summary of the method: as §5
[13] = Drug uptake in Sprague-Dawley rat liver mitochondria incubated for 1 hr followed by compound washout measured after 10 mins by 31P-NMR analysis; format: ADME; summary of the method: as §5
Liver [14] = experiment: Metabolic stability in Sprague-Dawley rat liver incubated for 1 hr followed by compound washout measured after 10 mins by 31P-NMR analysis; format: ADME, tissue-based

Row | SMILES | Activity (NIH3T3 [1]) [IU] | LC50 at 1 h [2] [µM] | pKa [3] | LC50 at 1 h [4] [µM] | CC50 at 3 h [5] [µM] | LD10 (NIH3T3 [6]) [mM] | Ratio (Liver [7]) | Drug uptake [8] [µmol/g] | Activity (Liver [9]) [mV] | Activity (Liver [10]) [µmol/g] | Drug uptake [11] [µmol/g] | Drug uptake [12] | Drug uptake [13] | Stability (Liver [14])
1 | CCOP(=O)(OCC)C(NCCCCCCCCCCCC[P+](c1ccccc1)(c1ccccc1)c1ccccc1)C(C)C.[Br-] (racemic) | 52.7 | < 10 | 6.38 | < 10 | 20 | 0.01 | – | – | – | – | – | – | – | –
2 | CC(C)(C)/[N+]([O-])=C/c1ccccc1 | 14.2 | > 500 | – | > 500 | 7200 | 4.1 | 5.5 | 0.88 | 178.9 | 2.11 | < 0.05 | – | – | –
3 | CCOP(=O)(OCC)C(C)(C)NCCCCCCCCCCCC[P+](c1ccccc1)(c1ccccc1)c1ccccc1.[Br-] | 44.7 | < 25 | 6.85 | < 25 | 100 | 0.05 | – | – | – | – | – | – | – | –
4 | CCOP(=O)(OCC)C(NCCCCCC[P+](c1ccccc1)(c1ccccc1)c1ccccc1)C(C)C.[Br-] (racemic) | 15.9 | 130 | 5.99 | 130 | 500 | 0.2 | – | – | – | – | – | – | – | –
5 | CC(C)(C)/[N+]([O-])=C/c1ccc(OCCCC[P+](c2ccccc2)(c2ccccc2)c2ccccc2)cc1.[Br-] | 49.7 | 100 | – | 50 | 200 | 0.05 | 4.7 | 0.12 | 170.7 | 1.95 | 1.95 | Not Active | Active | Stable
6 | CCOP(=O)(OCC)C1(C)CCCN1 (stereo not drawn) | 13.1 | > 1000 | 7.01 | > 1000 | – | 78 | – | – | – | – | – | – | – | –
7 | CCOP(=O)(OCC)C(C)(C)NCCCCCC[P+](c1ccccc1)(c1ccccc1)c1ccccc1.[Br-] | 14.9 | 250 | 6.53 | 100 | 600 | 0.2 | 5.7 | 0.93 | 174.2 | 2.29 | 1.55 | – | – | –
8 | CCOP(=O)(OCC)C(C)(C)NCCCC[P+](c1ccccc1)(c1ccccc1)c1ccccc1.[Br-] | 10.2 | 500 | 5.9 | 400 | 700 | 0.4 | – | – | – | – | – | – | – | –
9 | CCOP(=O)(OCC)C(NCCCC[P+](c1ccccc1)(c1ccccc1)c1ccccc1)C(C)C.[Br-] (racemic) | 10.7 | 250 | 5.47 | 150 | 600 | 0.3 | – | – | – | – | – | – | – | –
10 | CCOP(=O)(OCC)C(NCCCCCC[P+](c1ccccc1)(c1ccccc1)c1ccccc1)C(C)(C)C.[Br-] (racemic) | 16.7 | – | 5.63 | – | 300 | 0.2 | – | – | – | – | – | – | – | –
11 | CCOP(=O)(OCC)C(C)(CCC[P+](c1ccccc1)(c1ccccc1)c1ccccc1)NCC(C)C.[Br-] (racemic) | 12.9 | 300 | 5.39 | 300 | 700 | 0.5 | – | – | – | – | – | – | – | –
12 | CCOP(=O)(OCC)C(NCCCCCCCC[P+](c1ccccc1)(c1ccccc1)c1ccccc1)C(C)C.[Br-] (racemic) | 49.4 | 25 | 6.23 | 25 | 300 | 0.05 | – | – | – | – | – | – | – | –
13 | CCCNC(C)(C)P(=O)(OCC)OCC | 11.9 | – | 6.99 | – | – | 76 | 5.9 | 0.56 | 181.3 | 2.33 | < 0.05 | – | – | –
14 | CCOP(=O)(OCC)C(C)(C)NCCCCCCCC[P+](c1ccccc1)(c1ccccc1)c1ccccc1.[Br-] | 17.7 | 100 | 6.94 | 75 | 300 | 0.15 | 5.2 | 0.64 | 171.9 | 2.08 | 1.32 | Active | Active | Stable
15 | CCOP(=O)(OCC)C(C)(N)CCC[P+](c1ccccc1)(c1ccccc1)c1ccccc1 (racemic) | – | – | 5.13 | – | – | – | – | – | – | – | – | – | – | –
